Hits are enriched below; roughly 2% of the tested compounds scored in any of these assays.
APJ antag: APJ receptor antagonism | AID 2521 | 330,000 tested, 0.32% active | inhibition, % at 20 µM | CHO-K1 APJ beta-arrestin complementation, luminescence | P35414;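 active means inhibition above about 40% at 20 µM, limit read from the data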;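 further: cells challenged with 10 nM apelin-13 agonist together with compound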
APJ ag: APJ receptor agonism. P35414. CHO-K1 APJ PathHunter beta-arrestin, luminescence; 0% DMSO wells, 100% apelin. activation, % at 20 µM. 330,000 tested, 0.11% active;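 active means activation more than six SD over the plate average, tested at 20 µM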
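Assay system: CHO-K1 APJ beta-arrestin complementation cell line / Compound: single test compound dose, 20 µM final, 1% DMSO / Times: overnight seeding, 90 min compound at 25 °C, 1 h detection / Technique: beta-gal luminescence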
EBI2 antag: blocks human EBI2 receptor beta-arrestin signaling; P32249; EBI2 beta-arrestin recruitment, luminescence, 7a,25-OHC stimulated; inhibition, % at 5 µM; 360,000 tested, 0.81% active; AID 651636; in the data active means inhibition above about 38%;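 further: enzyme fragment complementation signal reports receptor beta-arrestin coupling in cells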
GAA850 FXN act: activators of GAA850 frataxin (FXN) promoter. HEK293 lucGAA850 FXN promoter luciferase reporter, 24 h; percent of 10 µM SAHA response. activation, % at 6 µM. 360,000 tested, 0.56% active. AID 540364;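 active means activation above the average of all compounds screened plus 3 SD, cutoff fixed separately per campaign, cut at about 7.5% in these data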
CXCR6 inh: inhibitors of human CXCR6 receptor; O00574; CHO-K1 PathHunter CXCR6 beta-arrestin, luminescence; inhibition, % at 20 µM; 360,000 tested, 0.36% active; AID 602244; in the data active means inhibition above about 34%, passing the limit was not always enough;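 further: antagonist mode with CXCL16 agonist at 10 nM final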
Target sequence (O00574 whole entry, looked up): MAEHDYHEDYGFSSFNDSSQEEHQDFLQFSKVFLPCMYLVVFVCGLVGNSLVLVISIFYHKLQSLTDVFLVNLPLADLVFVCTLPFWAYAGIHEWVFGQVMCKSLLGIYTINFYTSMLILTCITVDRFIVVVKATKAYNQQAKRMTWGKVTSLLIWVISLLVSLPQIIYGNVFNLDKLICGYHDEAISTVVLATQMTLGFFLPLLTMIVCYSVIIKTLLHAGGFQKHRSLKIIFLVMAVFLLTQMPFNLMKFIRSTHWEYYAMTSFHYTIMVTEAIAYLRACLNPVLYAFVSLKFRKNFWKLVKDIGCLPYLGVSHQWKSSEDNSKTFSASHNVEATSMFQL
CCR6 antagonist: antagonists of human CCR6 receptor; inhibition, % at 20 µM; P51684; 340,000 tested, 0.49% active; CHO-K1 CCR6 PathHunter beta-arrestin, luminescence, CCL20-stimulated;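 active means compounds whose inhibition of the agonist-driven luminescence signal at 20 µM reaches about 50%, limit read from the data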;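 further: cells stimulated with CCL20 at 14 nM final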
Target sequence (P51684 whole entry, looked up): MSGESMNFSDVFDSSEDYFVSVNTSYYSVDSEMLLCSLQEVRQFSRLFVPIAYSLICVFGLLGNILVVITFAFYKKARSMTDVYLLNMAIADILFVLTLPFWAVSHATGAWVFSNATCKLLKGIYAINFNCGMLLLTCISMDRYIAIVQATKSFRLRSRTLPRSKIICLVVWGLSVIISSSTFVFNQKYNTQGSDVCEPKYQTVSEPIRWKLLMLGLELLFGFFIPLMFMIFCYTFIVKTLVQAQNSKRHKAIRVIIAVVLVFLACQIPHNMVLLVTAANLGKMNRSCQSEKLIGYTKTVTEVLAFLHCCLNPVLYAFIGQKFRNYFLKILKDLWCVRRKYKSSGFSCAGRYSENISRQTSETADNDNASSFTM
GAA30 counter: counter-screen for GAA850 frataxin promoter activators: GAA30 promoter activation | shares compounds with GAA850 FXN act | HEK293 lucGAA30 FXN promoter luciferase, 24 h; DMSO = 0%, 5 µM ipriflavone = 100% | activation, % at 6 µM | 1,900 tested, 66% active;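 active means mean activation above the mean of solvent-only control wells plus 3 SD, cut at about 22% in these data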;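 further: counterscreen of GAA850 promoter hits where activity marks nonselective or luminescence artifacts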
GAA850 confirm: confirmation of GAA850 frataxin (FXN) promoter activators. activation, % at 6 µM. AID 588351. HEK293 lucGAA850 FXN promoter luciferase reporter, 24 h; 100% = activation by SAHA. 1,900 tested, 86% active. shares compounds with GAA850 FXN act;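 active means mean activation above a set limit taken from the primary screen, cut at about 8% in these data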
Large screens that a line does not name were inactive (follow-up assays come after a bar, where shown); ! = not confirmed by another sample.

CC(=NNC(=S)N(Cc1ccccn1)Cc1ccccn1)c1cnccn1	GAA850 FXN act 11.9 (no result: APJ antag, APJ ag) | GAA30 counter inactive | GAA850 confirm inactive
CC(=O)c1c(C)nc(-c2ccccc2)nc1N	none
O=C(NCCc1c[nH]c2ccccc12)c1c(Cl)nc2sccn12	GAA850 FXN act 7.7 | GAA30 counter 46.0 | GAA850 confirm 22.9
COC(=O)c1cc(NC(=O)CSc2nnc(N)s2)ccc1Cl	none
COc1cc(NC(=O)COC(=O)CC(NC(C)=O)c2ccccc2)cc(OC)c1 (centres undefined)	none
O=C(Nc1sc2c(c1C(=O)NCc1ccco1)CCCC2)c1ccc2c(c1)OCO2	GAA850 FXN act 10.2 | GAA30 counter 69.2 | GAA850 confirm 30.8
CSc1ncccc1C(=O)OCC(=O)c1[nH]c(C)c(C(C)=O)c1C	none
CC(C)(C)N1C(=O)[C@H]2[C@@H](c3ccc(Br)cc3)N3C(=O)N(c4cccc(F)c4)C(=O)[C@@]3(C)[C@H]2C1=O	GAA850 FXN act 8.8 | GAA30 counter 33.6 | GAA850 confirm 17.9
Cc1ccc2nc(Nc3ccc4[nH]c(=O)[nH]c4c3)c(-n3nc(C)cc3C)nc2c1	GAA850 FXN act 9.1 | GAA30 counter 76.5 | GAA850 confirm 29.4
CN(C)c1ccc(Cc2cc3c(O)ccc(O)c3cc(Cc3ccc(N(C)C)cc3)c2=O)cc1	GAA850 FXN act 14.2, CXCR6 inh 34.3 (no result: APJ antag, APJ ag, CCR6 antagonist) | GAA30 counter inactive | GAA850 confirm 23.0
COc1ccc(/C=N/N=C/c2ccc(OC)c(OC)c2)cc1OC	none
O=C(NCCC(F)(F)F)c1cccc2c(-c3ccc(F)c(F)c3)coc12	none (no result: APJ antag, APJ ag, CCR6 antagonist)
COc1ccc([C@@H]2[C@@H]3C(=O)N(C(C)(C)C)C(=O)[C@@H]3[C@]3(C)C(=O)N(c4cccc(F)c4)C(=O)N23)cc1	none
C(=N\Nc1ncnc2nc[nH]c12)/c1cccs1	GAA850 FXN act 12 | GAA30 counter 88 | GAA850 confirm 43
Clc1ccccc1/C=N/NC1=Nc2cccc3cccc1c23	GAA850 FXN act 9.7 | GAA30 counter 83.9 | GAA850 confirm 39.4
O=C1C2C3C=CC(C4CC34)C2C(=O)N1/N=C/c1ccc([N+](=O)[O-])o1 (centres undefined)	GAA850 FXN act 9.6 | GAA30 counter inactive | GAA850 confirm 11.5
CC(=O)NC(C)(c1ccccc1)c1nc(-c2cccc(C#N)c2)cs1 (centres undefined)	none (no result: APJ antag, APJ ag, CCR6 antagonist)
COc1ccccc1NC(=O)/C(C#N)=C/c1c(C)nn(-c2ccc(F)cc2)c1Cl	none
Cc1cccc(Nc2nc(-c3cccs3)cs2)n1	GAA850 FXN act 7.7 | GAA30 counter 115 | GAA850 confirm 41
COc1ccc(OC)c(NC(=O)CCCCCn2nnc3ccccc3c2=O)c1	none
Cc1ccc(/C=C/C(=O)NC2CCCCCCC2)o1	GAA850 FXN act 10.8 | GAA30 counter 99.1 | GAA850 confirm 48.8
Cc1ccc2nc(-c3ccc4c(c3)NC(=O)CO4)cn2c1	GAA850 FXN act 8.5 | GAA30 counter 98.0 | GAA850 confirm 30.2
Oc1ccc(Cl)cc1N=Cc1sc2ccccc2c1Cl	none (no result: APJ antag, APJ ag)
O=C(NCC(c1ccco1)N1CCc2ccccc2C1)c1cccc(Br)c1 (centres undefined)	none
Cc1noc(C)c1C(=O)N1CCC1(C)C(=O)NS(=O)(=O)c1cccc(F)c1 (centres undefined)	none (no result: APJ antag, APJ ag, CCR6 antagonist)
CCCS(=O)(=O)NC(=O)C1(C)CCCN(C(=O)COc2ccccc2)C1 (centres undefined)	none (no result: APJ antag, APJ ag, CCR6 antagonist)
O=C(C(=O)N1CCC(c2ccccc2)CC1)c1cccc([N+](=O)[O-])c1	none (no result: APJ antag, APJ ag, GAA850 FXN act, CXCR6 inh, CCR6 antagonist)
Nc1nn2cc(-c3ccc(Br)cc3)nc2c2ccccc12	GAA850 FXN act 11.6 | GAA30 counter 119.9 | GAA850 confirm 49.5
Fc1cccc(F)c1/C=C/c1ccc2ccccc2n1	GAA850 FXN act 8.0 | GAA30 counter 108 | GAA850 confirm 34
CC(=O)c1ccc(OCC(O)CN2CCN(Cc3ccc4c(c3)OCO4)CC2)cc1 (centres undefined)	GAA850 FXN act 9.3! | GAA30 counter 22 | GAA850 confirm inactive
Cc1ccc(S(=O)(=O)Nc2ccc3c4c(cccc24)CC3)c(C)c1	none
Cc1cccc(C)c1NC(=O)c1nc(S(=O)(=O)Cc2ccccc2)ncc1Cl	GAA850 FXN act 8.2, CXCR6 inh 54.5, CCR6 antagonist 55.2 | GAA30 counter inactive | GAA850 confirm 20.2
Cn1ccc2c(-c3ccc(C(=O)O)cc3)cc3c(c21)C1CCC3C1 (centres undefined)	none (no result: APJ antag, APJ ag, GAA850 FXN act, CCR6 antagonist)
CCCNC(=O)c1ccccc1NC(=O)c1ccccc1N(C)S(C)(=O)=O	none
O=C(CCC(=O)N1CCSc2ccccc21)NC1CCCCC1	GAA850 FXN act 8.0 | GAA30 counter inactive | GAA850 confirm inactive
CCN(CC(=O)NCc1ccc(Cl)cc1)C(=O)/C=C/c1ccco1	none
CCc1ccc(CNC(=O)CCC(=O)N2Cc3cccc(OC)c3Oc3ncccc32)cc1	none
COc1ccc(-c2ccc(=O)n(Cc3cc(=O)n4ccccc4n3)n2)cc1	GAA850 FXN act 8.1 | GAA30 counter inactive | GAA850 confirm 8.8
CCCNC(=O)c1ccccc1NC(=O)c1ccccc1N(C)S(=O)(=O)c1ccc(C)cc1	GAA850 FXN act 8.1 (no result: APJ antag, APJ ag) | GAA30 counter inactive | GAA850 confirm 10.7
COc1ccccc1C(C(=O)c1ccccc1)c1ccc(O)cc1 (centres undefined)	none (no result: APJ antag, APJ ag, GAA850 FXN act, CXCR6 inh, CCR6 antagonist)
Cc1cccc(OCCN2C(=O)C(=O)c3cc(C)ccc32)c1	none
CC(C)CNc1ncnc2c1ncn2[C@H]1CN(Cc2ccc(-c3ccccc3)cc2)C[C@@H](CO)O1	none (no result: APJ antag, APJ ag, CCR6 antagonist)
N#CCSc1nc(N)c(C#N)c(C2CCCCC2)c1C#N	GAA850 FXN act 11 | GAA30 counter inactive | GAA850 confirm 19
COC(=O)C[C@@H]1CC[C@@H](NS(=O)(=O)c2ccc(OC)cc2)[C@@H](CO)O1	none (no result: APJ antag, APJ ag, GAA850 FXN act, CXCR6 inh, CCR6 antagonist)
Cc1ccsc1C(=O)N1CCc2ccccc2C1	GAA850 FXN act 8.4 | GAA30 counter 43 | GAA850 confirm 15
